According to PMC11068032 (Journal of medicinal chemistry, 2023):

How the values were obtained:
[1] = test system: AR protein level in U87 cells; assay: AR downregulation in U87 cells by Western blotting; format: cell-based, human; conditions: 25, 50, and 100 nM
How it was run: (§1)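 Cells in 6-well plates treated with test compound or DMSO (T98G screens at 100 or 50 nM for 12 h). Lysed in RIPA with protease inhibitors (10 min on ice), spun at 10,000g for 10 min, protein by BCA. 50 µg resolved on 10% SDS-PAGE, transferred to PVDF, blocked 2 h in 5% milk/TBS-T. Anti-AR or anti-AR-V7 primary overnight at 4 °C, secondary 60 min at RT, chemiluminescence. Band gray values quantified.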

[2] = target: T1, α-crystallin (chaperone function domain of HSP27) (Bos taurus, UniProt P02470+P02510); assay: HSP27 chaperone activity assay; format: biochemical
T1 sequence (P02470 1-173): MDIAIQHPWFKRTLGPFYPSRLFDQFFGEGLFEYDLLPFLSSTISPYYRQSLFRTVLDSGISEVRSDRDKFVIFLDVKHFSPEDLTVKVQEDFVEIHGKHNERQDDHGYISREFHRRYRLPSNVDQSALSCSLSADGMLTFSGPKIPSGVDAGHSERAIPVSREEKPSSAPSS
T1 sequence (P02510 1-175): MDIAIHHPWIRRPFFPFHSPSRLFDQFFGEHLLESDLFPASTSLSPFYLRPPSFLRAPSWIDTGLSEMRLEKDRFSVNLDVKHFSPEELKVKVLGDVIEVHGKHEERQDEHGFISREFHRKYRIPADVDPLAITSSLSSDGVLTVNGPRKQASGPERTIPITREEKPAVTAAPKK
How it was run: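 Chaperone assay: insulin (from 1 mg/mL stock) with α-crystallin, the HSP27 chaperone domain (from 5 mg/mL stock), and test compound in PBS. Preincubated 5 min at 37 °C, then aggregation started with DTT (from 1 M stock). A400 read every 3 min for up to 2 h. Controls were insulin with or without α-crystallin in 0.1% DMSO. Three independent experiments, each in triplicate; mean curves.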

U87 xenograft tumor = U87 xenograft tumor model in nude mice; format: in vivo
How it was run: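 Nude mice (5–6 weeks) received U87 cells (5 × 10^6 in PBS) subcutaneously into both flanks; n = 4/group, 8 tumors/group. At about 50 mm3, mice got vehicle (DMSO) or test compound 20 mg/kg in PBS IP three times weekly for 14 days. Calipers three times weekly, V = 2/3 d1 × d2², body weight recorded. At end: CO2 euthanasia, tumors weighed, two tumors per mouse pooled and homogenized in RIPA for AR blotting.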

[3] = test system: AR protein level in T98G cells; assay: AR downregulation in T98G cells by Western blotting; format: cell-based, human
How it was run: as §1

AR in T98G cells = assay: AR immunofluorescence assay in T98G cells; format: cell-based, human; conditions: 50 nM, 12 h, compared to the control
How it was run: (§2)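 Cells were grown on coverslips for 24 h, then given test compound at 50 nM for 12 h. Fixed in 4% paraformaldehyde (10 min), permeabilized with 0.1% Triton X-100 (10 min) and blocked in 1% BSA (30 min). Anti-AR primary 1 h, fluorescent secondary 1 h, nuclei stained with DAPI 1 µg/mL for 10 min, then imaged by fluorescence microscopy.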

AR-V7 in T98G cells = assay: Mutated AR; format: cell-based, human; conditions: Western blotting
How it was run: as §1

Maximum-tolerated dose = format: in vivo; conditions: 100 mg/kg per day IP for 10 days
How it was run: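 Twelve C57BL/6 mice randomised into three groups (vehicle DMSO, or test compound in PBS), dosed IP daily and euthanised after 10 days. Body weight recorded daily. Nonfasted cardiac blood drawn immediately after euthanasia for automated haematology analysis. Heart, liver, spleen, lung and kidney rinsed in PBS, formalin-fixed, ethanol-dehydrated, xylene-cleared, paraffin-embedded and H&E-stained.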

AR in U87 cells = assay: AR immunofluorescence assay in U87 cells; format: cell-based, human; conditions: 50 nM, 12 h, compared to the control
How it was run: as §2

[4] = cited from earlier work

| Compound | AR protein level [1] | inhibition of in vitro chaperone function of HSP27 ([2]; 10 μM (Figure 3), α-crystallin present) | interference with DTT-induced insulin aggregation ([2]; without chaperone protein, 10 μM or below) | nude mice body weight (U87 xenograft tumor; 20 mg/kg IP every other day, 2 weeks) | tumor size (U87 xenograft tumor; 20 mg/kg IP every other day, 2 weeks, vs control) | tumor weight (U87 xenograft tumor; 20 mg/kg IP every other day, end of experiment, vs control) | AR protein level in tumors (U87 xenograft tumor; 20 mg/kg IP, Western blotting of tumor lysates, vs control) | AR downregulation activity at 50 nM ([3]; 50 nM, 12 h) | AR downregulation activity at 100 nM ([3]; 100 nM, 12 h) | AR protein level ([3]; 25, 50, and 100 nM) | fluorescence intensities of AR (AR in T98G cells) | mutated AR (AR-V7) level (AR-V7 in T98G cells) | condition observation (signs of toxicity such as dehydration, acute pain, or distress) (Maximum-tolerated dose) | body weight growth rate (Maximum-tolerated dose; vs control group) | hematology, profile of the blood (Maximum-tolerated dose; vs control group) | tissue staining (H&E) of kidney, spleen, lung, liver, and heart (Maximum-tolerated dose; vs control group) | fluorescence intensities of AR (AR in U87 cells) | AUC in brain tissue as share of the AUC in plasma [4] | half-life [4] |
| --- | --- | --- | --- | --- | --- | --- | --- | --- | --- | --- | --- | --- | --- | --- | --- | --- | --- | --- | --- |
| COc1ccc(OC)c(COc2cc(NC(=O)c3ccc4ccccc4c3)ccc2NS(C)(=O)=O)c1 [Compound 26, N-(3-((2,5-Dimethoxybenzyl)oxy)-4-(methylsulfonamido)phenyl)-2-naphthamide] | significantly downregulate | significantly inhibit | do not interfere | not affected | significantly decreased | significantly decrease | significantly decreased | potent AR downregulation activity | significant AR downregulation activity | significantly downregulate | decreased | downregulate | do not show any sign of toxicity | no growth rate difference | no change | no substantial histological abnormalities | decreased | – | – |
| COc1ccc(C(=O)Nc2ccc(NS(C)(=O)=O)c(OCc3cc(OC)ccc3OC)c2)cc1 [Compound I, N-(3-((2,5-dimethoxybenzyl)oxy)-4-(methylsulfonamido)phenyl)-4-methoxybenzamide] | – | – | – | – | – | – | – | – | – | – | – | – | – | – | – | – | – | about 2% | about 1.5 h |
